# Tested on: HEK-293T
# Test: Multiplex assay against HEK293T
# Assay type: toxicity, cell-based
# Conditions: human
# In short: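 Live cells were stained at seeding with Hoechst33342, BioTracker Green Microtubule Cytoskeleton Dye, MitoTracker Red and Annexin V Alexa Fluor 680, then imaged on a CQ1 microscope at 37°C and 5% CO2 after compound addition. CellPathfinder machine-learning gating split cells into Hoechst high-intensity objects or normal cells. Normal cells were split into healthy, pyknosed or fragmented nuclei, and pyknosed cells into mitotic or apoptotic. Tubulin, mitochondrial-mass and membrane-permeability phenotypes are per cents of healthy-nucleus cells.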
# [1] = 12 h, 1 µM, compound concentration 1 uM, replicate 1
# [2] = 12 h, 1 µM, compound concentration 1 uM, replicate 2
# [3] = 12 h, 10 µM, compound concentration 10 uM, replicate 1
# [4] = 12 h, 10 µM, compound concentration 10 uM, replicate 2
# [5] = 24 h, 1 µM, compound concentration 1 uM, replicate 1
# [6] = 24 h, 1 µM, compound concentration 1 uM, replicate 2
# [7] = 24 h, 10 µM, compound concentration 10 uM, replicate 1
# [8] = 24 h, 10 µM, compound concentration 10 uM, replicate 2
# [9] = 48 h, 1 µM, compound concentration 1 uM, replicate 1
# [10] = 48 h, 1 µM, compound concentration 1 uM, replicate 2
# [11] = 48 h, 10 µM, compound concentration 10 uM, replicate 1
# [12] = 48 h, 10 µM, compound concentration 10 uM, replicate 2
smiles,measurement,setting,value
O=C(Nc1cc(-c2ccccc2)nn1-c1ccccc1F)c1ccc([N+](=O)[O-])cc1,Population Apoptotic (%),[1],33%
same,Population Fragmented Nuclei (%),[1],7%
same,Population Healthy Nuclei (%),[1],78%
same,Population Hoechst High Intensity Objects (%),[1],9%
same,Population Membrane Permeable-Phenotype (%),[1],0%
same,Population Mitochondria Different-Phenotype (%),[1],31%
same,Population Mitotic Cells (%),[1],66%
same,Population Normal (%),[1],90%
same,Population Pyknosed Nuclei (%),[1],13%
same,Population Tubulin-Different-Phenotype (%),[1],19%
same,Total Cell Count,[1],402
same,Population Apoptotic (%),[2],37%
same,Population Fragmented Nuclei (%),[2],6%
same,Population Healthy Nuclei (%),[2],83%
same,Population Hoechst High Intensity Objects (%),[2],6%
same,Population Mitochondria Different-Phenotype (%),[2],48%
same,Population Mitotic Cells (%),[2],62%
same,Population Normal (%),[2],94%
same,Population Pyknosed Nuclei (%),[2],9%
same,Total Cell Count,[2],417
same,Population Apoptotic (%),[3],37%
same,Population Fragmented Nuclei (%),[3],10%
same,Population Healthy Nuclei (%),[3],71%
same,Population Hoechst High Intensity Objects (%),[3],5%
same,Population Membrane Permeable-Phenotype (%),[3],0%
same,Population Mitochondria Different-Phenotype (%),[3],41%
same,Population Mitotic Cells (%),[3],62%
same,Population Normal (%),[3],94%
same,Population Pyknosed Nuclei (%),[3],17%
same,Population Tubulin-Different-Phenotype (%),[3],40%
same,Total Cell Count,[3],342
same,Population Apoptotic (%),[4],44%
same,Population Fragmented Nuclei (%),[4],6%
same,Population Healthy Nuclei (%),[4],73%
same,Population Hoechst High Intensity Objects (%),[4],6%
same,Population Mitochondria Different-Phenotype (%),[4],65%
same,Population Mitotic Cells (%),[4],55%
same,Population Normal (%),[4],93%
same,Population Pyknosed Nuclei (%),[4],20%
same,Population Tubulin-Different-Phenotype (%),[4],45%
same,Total Cell Count,[4],367
same,Population Apoptotic (%),[5],33%
same,Population Fragmented Nuclei (%),[5],8%
same,Population Healthy Nuclei (%),[5],78%
same,Population Hoechst High Intensity Objects (%),[5],4%
same,Population Membrane Permeable-Phenotype (%),[5],0%
same,Population Mitochondria Different-Phenotype (%),[5],21%
same,Population Mitotic Cells (%),[5],66%
same,Population Normal (%),[5],95%
same,Population Pyknosed Nuclei (%),[5],12%
same,Population Tubulin-Different-Phenotype (%),[5],17%
same,Total Cell Count,[5],481
same,Population Apoptotic (%),[6],35%
same,Population Fragmented Nuclei (%),[6],12%
same,Population Membrane Permeable-Phenotype (%),[6],1%
same,Population Mitochondria Different-Phenotype (%),[6],31%
same,Population Mitotic Cells (%),[6],64%
same,Population Pyknosed Nuclei (%),[6],8%
same,Population Tubulin-Different-Phenotype (%),[6],16%
same,Total Cell Count,[6],530
same,Population Apoptotic (%),[7],15%
same,Population Fragmented Nuclei (%),[7],9%
same,Population Healthy Nuclei (%),[7],77%
same,Population Hoechst High Intensity Objects (%),[7],2%
same,Population Membrane Permeable-Phenotype (%),[7],0%
same,Population Mitochondria Different-Phenotype (%),[7],35%
same,Population Mitotic Cells (%),[7],84%
same,Population Normal (%),[7],97%
same,Population Pyknosed Nuclei (%),[7],13%
same,Population Tubulin-Different-Phenotype (%),[7],35%
same,Total Cell Count,[7],434
same,Population Apoptotic (%),[8],22%
same,Population Fragmented Nuclei (%),[8],7%
same,Population Healthy Nuclei (%),[8],83%
same,Population Hoechst High Intensity Objects (%),[8],3%
same,Population Mitochondria Different-Phenotype (%),[8],47%
same,Population Mitotic Cells (%),[8],77%
same,Population Normal (%),[8],96%
same,Population Pyknosed Nuclei (%),[8],8%
same,Population Tubulin-Different-Phenotype (%),[8],33%
same,Total Cell Count,[8],482
same,Population Apoptotic (%),[9],17%
same,Population Fragmented Nuclei (%),[9],13%
same,Population Healthy Nuclei (%),[9],79%
same,Population Hoechst High Intensity Objects (%),[9],3%
same,Population Membrane Permeable-Phenotype (%),[9],2%
same,Population Mitochondria Different-Phenotype (%),[9],14%
same,Population Mitotic Cells (%),[9],82%
same,Population Normal (%),[9],96%
same,Population Pyknosed Nuclei (%),[9],7%
same,Population Tubulin-Different-Phenotype (%),[9],9%
same,Total Cell Count,[9],893
same,Population Apoptotic (%),[10],33%
same,Population Fragmented Nuclei (%),[10],17%
same,Population Healthy Nuclei (%),[10],74%
same,Population Hoechst High Intensity Objects (%),[10],2%
same,Population Mitochondria Different-Phenotype (%),[10],15%
same,Population Mitotic Cells (%),[10],66%
same,Population Normal (%),[10],97%
same,Population Tubulin-Different-Phenotype (%),[10],11%
same,Total Cell Count,[10],799
same,Population Apoptotic (%),[11],22%
same,Population Fragmented Nuclei (%),[11],12%
same,Population Healthy Nuclei (%),[11],77%
same,Population Hoechst High Intensity Objects (%),[11],2%
same,Population Membrane Permeable-Phenotype (%),[11],2%
same,Population Mitochondria Different-Phenotype (%),[11],19%
same,Population Mitotic Cells (%),[11],77%
same,Population Normal (%),[11],97%
same,Population Pyknosed Nuclei (%),[11],9%
same,Population Tubulin-Different-Phenotype (%),[11],23%
same,Total Cell Count,[11],671
same,Population Apoptotic (%),[12],20%
same,Population Fragmented Nuclei (%),[12],15%
same,Population Hoechst High Intensity Objects (%),[12],3%
same,Population Membrane Permeable-Phenotype (%),[12],1%
same,Population Mitochondria Different-Phenotype (%),[12],27%
same,Population Mitotic Cells (%),[12],79%
same,Population Normal (%),[12],96%
same,Population Pyknosed Nuclei (%),[12],6%
same,Population Tubulin-Different-Phenotype (%),[12],26%
same,Total Cell Count,[12],666
COc1c(Nc2ccc(S(C)(=O)=O)nc2C)ncnc1OC1CCN(C(=O)OC(C)C)CC1 [ADP-597],Population Apoptotic (%),[1],29%
same,Population Fragmented Nuclei (%),[1],5%
same,Population Healthy Nuclei (%),[1],78%
same,Population Hoechst High Intensity Objects (%),[1],6%
same,Population Membrane Permeable-Phenotype (%),[1],0%
same,Population Mitochondria Different-Phenotype (%),[1],47%
same,Population Mitotic Cells (%),[1],70%
same,Population Normal (%),[1],93%
same,Population Pyknosed Nuclei (%),[1],16%
same,Population Tubulin-Different-Phenotype (%),[1],36%
same,Total Cell Count,[1],430
same,Population Apoptotic (%),[2],38%
same,Population Fragmented Nuclei (%),[2],4%
same,Population Healthy Nuclei (%),[2],80%
same,Population Hoechst High Intensity Objects (%),[2],3%
same,Population Mitochondria Different-Phenotype (%),[2],62%
same,Population Mitotic Cells (%),[2],62%
same,Population Normal (%),[2],96%
same,Population Pyknosed Nuclei (%),[2],14%
same,Population Tubulin-Different-Phenotype (%),[2],25%
same,Total Cell Count,[2],347
same,Population Apoptotic (%),[3],47%
same,Population Fragmented Nuclei (%),[3],7%
same,Population Healthy Nuclei (%),[3],75%
same,Population Hoechst High Intensity Objects (%),[3],8%
same,Population Membrane Permeable-Phenotype (%),[3],0%
same,Population Mitochondria Different-Phenotype (%),[3],70%
same,Population Mitotic Cells (%),[3],52%
same,Population Normal (%),[3],91%
same,Population Pyknosed Nuclei (%),[3],17%
same,Population Tubulin-Different-Phenotype (%),[3],44%
same,Total Cell Count,[3],302
same,Population Healthy Nuclei (%),[4],72%
same,Population Hoechst High Intensity Objects (%),[4],25%
same,Population Mitochondria Different-Phenotype (%),[4],71%
same,Population Normal (%),[4],74%
same,Population Pyknosed Nuclei (%),[4],20%
same,Population Tubulin-Different-Phenotype (%),[4],36%
same,Total Cell Count,[4],238
same,Population Apoptotic (%),[5],23%
same,Population Fragmented Nuclei (%),[5],7%
same,Population Healthy Nuclei (%),[5],81%
same,Population Hoechst High Intensity Objects (%),[5],2%
same,Population Membrane Permeable-Phenotype (%),[5],0%
same,Population Mitochondria Different-Phenotype (%),[5],20%
same,Population Mitotic Cells (%),[5],76%
same,Population Normal (%),[5],97%
same,Population Pyknosed Nuclei (%),[5],11%
same,Population Tubulin-Different-Phenotype (%),[5],16%
same,Total Cell Count,[5],587
same,Population Apoptotic (%),[6],30%
same,Population Fragmented Nuclei (%),[6],6%
same,Population Healthy Nuclei (%),[6],84%
same,Population Hoechst High Intensity Objects (%),[6],3%
same,Population Membrane Permeable-Phenotype (%),[6],1%
same,Population Mitochondria Different-Phenotype (%),[6],34%
same,Population Mitotic Cells (%),[6],69%
same,Population Normal (%),[6],96%
same,Population Pyknosed Nuclei (%),[6],9%
same,Population Tubulin-Different-Phenotype (%),[6],15%
same,Total Cell Count,[6],447
same,Population Apoptotic (%),[7],44%
same,Population Fragmented Nuclei (%),[7],9%
same,Population Healthy Nuclei (%),[7],74%
same,Population Hoechst High Intensity Objects (%),[7],7%
same,Population Membrane Permeable-Phenotype (%),[7],0%
same,Population Mitochondria Different-Phenotype (%),[7],58%
same,Population Mitotic Cells (%),[7],55%
same,Population Normal (%),[7],92%
same,Population Pyknosed Nuclei (%),[7],15%
same,Population Tubulin-Different-Phenotype (%),[7],38%
same,Total Cell Count,[7],355
same,Population Apoptotic (%),[8],63%
same,Population Fragmented Nuclei (%),[8],11%
same,Population Healthy Nuclei (%),[8],71%
same,Population Hoechst High Intensity Objects (%),[8],21%
same,Population Mitochondria Different-Phenotype (%),[8],54%
same,Population Mitotic Cells (%),[8],36%
same,Population Normal (%),[8],78%
same,Population Pyknosed Nuclei (%),[8],17%
same,Population Tubulin-Different-Phenotype (%),[8],25%
same,Total Cell Count,[8],300
same,Population Apoptotic (%),[9],25%
same,Population Fragmented Nuclei (%),[9],13%
same,Population Healthy Nuclei (%),[9],78%
same,Population Hoechst High Intensity Objects (%),[9],2%
same,Population Membrane Permeable-Phenotype (%),[9],0%
same,Population Mitochondria Different-Phenotype (%),[9],18%
same,Population Mitotic Cells (%),[9],75%
same,Population Normal (%),[9],97%
same,Population Pyknosed Nuclei (%),[9],8%
same,Population Tubulin-Different-Phenotype (%),[9],13%
same,Total Cell Count,[9],924
same,Population Apoptotic (%),[10],36%
same,Population Healthy Nuclei (%),[10],77%
same,Population Hoechst High Intensity Objects (%),[10],5%
same,Population Membrane Permeable-Phenotype (%),[10],1%
same,Population Mitochondria Different-Phenotype (%),[10],23%
same,Population Mitotic Cells (%),[10],63%
same,Population Normal (%),[10],94%
same,Population Pyknosed Nuclei (%),[10],9%
same,Population Tubulin-Different-Phenotype (%),[10],14%
same,Total Cell Count,[10],590
same,Population Apoptotic (%),[11],35%
same,Population Fragmented Nuclei (%),[11],15%
same,Population Healthy Nuclei (%),[11],73%
same,Population Hoechst High Intensity Objects (%),[11],4%
same,Population Membrane Permeable-Phenotype (%),[11],0%
same,Population Mitochondria Different-Phenotype (%),[11],38%
same,Population Mitotic Cells (%),[11],64%
same,Population Normal (%),[11],95%
same,Population Pyknosed Nuclei (%),[11],11%
same,Population Tubulin-Different-Phenotype (%),[11],23%
same,Total Cell Count,[11],494
same,Population Apoptotic (%),[12],43%
same,Population Fragmented Nuclei (%),[12],13%
same,Population Hoechst High Intensity Objects (%),[12],10%
same,Population Mitochondria Different-Phenotype (%),[12],32%
same,Population Mitotic Cells (%),[12],56%
same,Population Normal (%),[12],89%
same,Population Pyknosed Nuclei (%),[12],12%
same,Population Tubulin-Different-Phenotype (%),[12],18%
same,Total Cell Count,[12],392
